Experimental data: paper PMC2897705 (Biochemistry, 2010)

Key:
Assay type in all cases: biochemical
[1] = molecular target: T1, LRRK2 (Mus musculus, UniProt Q5S006); test: TR-FRET assay of LRRK2-catalyzed PLK-peptide phosphorylation
Summary of the method: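 Mouse-brain-derived LRRK2 (4 nM) phosphorylates PLK-peptide (RRRSLLE) with varied ATP. Runs are in duplicate, 4 h at room temperature, stopped with 10 mM EDTA, then 2 h with 2 nM Eu-anti-phospho-PLK before the TR-FRET read. For inhibitor studies, ATP is varied at 100 nM PLK-peptide with test compound 0–16.7 µM. Initial velocities are fitted by nonlinear least squares.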

[2] = molecular target: T1, LRRK2; test: Radiometric assay of LRRK2-catalyzed LRRKtide phosphorylation; details: for effect of nucleotide on kinase activity: LRRKtide phosphorylation, data not shown
[3] = molecular target: T1, LRRK2; test: Radiometric TLC assay of LRRK2-catalyzed GTP hydrolysis; details: for Ki: read-out: apparent dissociation constant Ki,app
Summary of the method: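 LRRK2 purified from BAC-transgenic mouse brain (30 nM) starts GTP hydrolysis with GTP plus [α-33P]-GTP. Runs are in triplicate, 20 min at room temperature, stopped with 20 mM EDTA. [α-33P]-GDP is resolved on PEI-cellulose TLC (0.5 M KH2PO4, pH 3.4) and counted by scintillation. Initial velocities versus [GTP] are fitted to Michaelis–Menten.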

[4] = 200 µM GTP, 0.5 mM ADP, 0.5 mM ATP or 1 µM PLK

T1 sequence (Q5S006 whole entry): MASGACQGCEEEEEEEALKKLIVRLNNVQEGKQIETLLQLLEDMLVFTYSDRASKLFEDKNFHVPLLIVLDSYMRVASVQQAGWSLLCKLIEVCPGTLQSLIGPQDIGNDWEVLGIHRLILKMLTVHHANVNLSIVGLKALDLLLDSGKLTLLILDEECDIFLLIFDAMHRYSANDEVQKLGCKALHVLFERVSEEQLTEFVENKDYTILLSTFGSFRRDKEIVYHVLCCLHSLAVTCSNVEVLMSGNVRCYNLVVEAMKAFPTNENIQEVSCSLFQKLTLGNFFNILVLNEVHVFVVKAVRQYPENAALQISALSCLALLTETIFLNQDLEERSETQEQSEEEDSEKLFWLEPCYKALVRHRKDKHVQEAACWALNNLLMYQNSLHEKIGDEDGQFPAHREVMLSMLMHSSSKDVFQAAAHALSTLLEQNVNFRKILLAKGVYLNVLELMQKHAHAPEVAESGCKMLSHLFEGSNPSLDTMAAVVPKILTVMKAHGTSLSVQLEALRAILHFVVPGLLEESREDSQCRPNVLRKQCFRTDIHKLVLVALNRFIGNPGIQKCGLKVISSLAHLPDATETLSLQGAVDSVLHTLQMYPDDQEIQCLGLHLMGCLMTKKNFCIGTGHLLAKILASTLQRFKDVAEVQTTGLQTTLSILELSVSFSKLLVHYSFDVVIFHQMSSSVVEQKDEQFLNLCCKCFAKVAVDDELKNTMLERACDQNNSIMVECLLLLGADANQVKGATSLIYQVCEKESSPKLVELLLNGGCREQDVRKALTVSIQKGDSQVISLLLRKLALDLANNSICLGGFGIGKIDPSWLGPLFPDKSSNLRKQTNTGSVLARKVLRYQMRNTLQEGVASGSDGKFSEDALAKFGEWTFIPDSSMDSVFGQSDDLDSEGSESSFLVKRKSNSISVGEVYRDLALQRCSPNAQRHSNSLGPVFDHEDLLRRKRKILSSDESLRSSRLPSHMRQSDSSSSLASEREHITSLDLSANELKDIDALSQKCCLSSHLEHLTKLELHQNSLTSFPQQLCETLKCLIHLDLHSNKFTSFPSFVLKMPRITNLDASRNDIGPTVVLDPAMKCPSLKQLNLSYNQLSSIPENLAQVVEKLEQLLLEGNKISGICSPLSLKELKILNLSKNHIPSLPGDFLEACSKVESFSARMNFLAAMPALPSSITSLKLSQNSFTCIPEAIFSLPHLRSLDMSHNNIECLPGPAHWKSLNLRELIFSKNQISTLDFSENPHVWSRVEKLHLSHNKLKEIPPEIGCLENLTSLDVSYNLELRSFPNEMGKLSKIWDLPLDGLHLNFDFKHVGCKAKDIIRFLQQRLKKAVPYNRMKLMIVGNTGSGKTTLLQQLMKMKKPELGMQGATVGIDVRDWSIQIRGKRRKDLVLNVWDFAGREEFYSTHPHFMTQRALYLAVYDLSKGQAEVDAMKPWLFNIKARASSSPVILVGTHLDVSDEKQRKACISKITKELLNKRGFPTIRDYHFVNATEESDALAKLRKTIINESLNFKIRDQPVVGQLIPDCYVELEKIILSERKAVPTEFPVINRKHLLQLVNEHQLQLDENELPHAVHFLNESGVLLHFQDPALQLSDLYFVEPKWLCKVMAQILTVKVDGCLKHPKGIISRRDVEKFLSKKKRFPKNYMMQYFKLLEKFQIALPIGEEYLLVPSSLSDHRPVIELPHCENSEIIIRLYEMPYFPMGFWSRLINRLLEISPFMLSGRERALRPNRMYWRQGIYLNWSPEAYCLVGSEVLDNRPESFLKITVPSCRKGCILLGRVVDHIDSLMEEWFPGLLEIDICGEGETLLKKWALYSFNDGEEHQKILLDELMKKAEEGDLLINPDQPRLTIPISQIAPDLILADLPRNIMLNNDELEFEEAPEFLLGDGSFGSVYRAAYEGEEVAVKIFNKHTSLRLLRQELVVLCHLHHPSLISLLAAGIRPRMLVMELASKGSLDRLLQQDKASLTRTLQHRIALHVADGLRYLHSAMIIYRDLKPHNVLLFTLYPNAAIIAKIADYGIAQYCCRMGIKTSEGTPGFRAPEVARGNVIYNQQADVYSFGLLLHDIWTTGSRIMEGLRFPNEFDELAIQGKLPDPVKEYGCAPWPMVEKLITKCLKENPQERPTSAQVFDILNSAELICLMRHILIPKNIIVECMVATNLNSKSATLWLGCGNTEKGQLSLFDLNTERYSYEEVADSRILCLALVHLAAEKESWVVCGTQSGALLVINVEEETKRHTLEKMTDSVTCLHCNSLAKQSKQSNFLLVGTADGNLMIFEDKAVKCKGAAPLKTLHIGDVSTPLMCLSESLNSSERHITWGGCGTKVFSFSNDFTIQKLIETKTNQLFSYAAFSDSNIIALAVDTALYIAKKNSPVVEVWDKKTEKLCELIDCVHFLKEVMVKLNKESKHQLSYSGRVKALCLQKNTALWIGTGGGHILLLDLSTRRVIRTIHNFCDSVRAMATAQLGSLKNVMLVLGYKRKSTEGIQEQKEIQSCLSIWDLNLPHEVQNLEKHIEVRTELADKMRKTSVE

Q: Which results are given for `Nc1ncnc2c1ncn2[C@@H]1O[C@H](COP(=O)(O)OP(=O)(O)OP(=O)(O)O)[C@@H](O)[C@H]1O` [ATP]?
A: KA (KATP) ([1]; ATP with PLK-peptide as phosphoryl acceptor, global fit): 13 ± 2.9 µM; KA (KATP) ([2]; ATP with LRRKtide as phosphoryl acceptor, global fit): 67 ± 6.4 µM; inhibition of GTPase activity [3, 4]: Inhibition of GTPase activity was detected

Q: How did the “effect of nucleotide on kinase activity” value [2] turn out when `Nc1nc2c(ncn2[C@@H]2O[C@H](COP(=O)(O)OP(=O)(O)OP(=O)(O)O)[C@@H](O)[C@H]2O)c(=O)[nH]1` [GTP] was run?
A: no significant activation or inhibition of kinase activity was detected

Q: What about the “solvent isotope effect ^Dkcat” value ([3]; 1 mM GTP, pH 7.4, D2O molar fraction 0.86, four experiments) of the same molecule?
A: 0.97 ± 0.04

Q: And the kcat ([3]; GTP hydrolysis)?
A: 0.23 ± 0.02 s⁻¹

Q: What about the Km ([3]; read-out: Km (KGTP), GTP hydrolysis) of the same molecule?
A: 210 ± 29 µM

Q: With `CN[C@@H]1C[C@H]2O[C@@](C)([C@@H]1OC)n1c3ccccc3c3c4c(c5c6ccccc6n2c5c31)C(=O)NC4` [staurosporine] as the molecule, how does the “inhibition of LRRK2 kinase activity” value ([1]; kinase assay not specified, data not shown) read?
A: inhibits LRRK2 kinase activity

Q: What about the “inhibition of GTPase activity” value ([3]; data not shown) of the same molecule?
A: does not inhibit GTPase activity at all

Q: Which Ki ([1]; read-out: Ki,e, PLK-peptide as phosphoryl acceptor) does the source give for `Nc1ncnc2c1ncn2[C@@H]1O[C@H](COP(=O)(O)O)[C@@H](O)[C@H]1O` [AMP] here?
A: 2500 nM

Q: And the “difference of Ki,e between PLK-peptide and LRRKtide reactions” value [2]?
A: 5 fold

Q: And the Ki ([2]; read-out: Ki,e, LRRKtide as phosphoryl acceptor)?
A: 12 µM

Q: Which “difference in dissociation constants, GTPase vs kinase reaction” value [3] does the source give for `Nc1ncnc2c1ncn2[C@@H]1O[C@H](COP(=O)(O)OP(=O)(O)O)[C@@H](O)[C@H]1O` [ADP] here?
A: 30 fold

Q: What about the “inhibition of GTPase activity” value [3, 4] of the same molecule?
A: Inhibition of GTPase activity was detected

Q: What about the Ki ([3]; 200 µM GTP) of the same molecule?
A: 600 ± 100 µM

Q: Which “effect of nucleotide on kinase activity” value [2] does the source give for `Nc1nc2c(ncn2[C@@H]2O[C@H](COP(=O)(O)OP(=O)(O)O)[C@@H](O)[C@H]2O)c(=O)[nH]1` [GDP] here?
A: no significant activation or inhibition of kinase activity was detected

Q: What about the Ki ([3]; 200 µM GTP) of the same molecule?
A: 97 ± 16 µM

Q: For `Nc1nc2c(ncn2[C@@H]2O[C@H](COP(=O)(O)O)[C@@H](O)[C@H]2O)c(=O)[nH]1` [GMP], which “effect of nucleotide on kinase activity” value [2] is on record?
A: no significant activation or inhibition of kinase activity was detected

Q: And the Ki ([3]; 200 µM GTP)?
A: 2900 ± 300 µM
